How the values were obtained:
Caco-2 = assay: Cytotoxicity against human Caco-2 cells assessed as cell viability by XTT assay; type: functional, cell-based
In short: (§1)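 Cells were seeded at 5 × 10^4 per well and grown 48 h at 37 °C, 5% CO2, before medium renewal. Drugs were added at a range of concentrations for 24 h. XTT was added for 4 h, then absorbance read at 490 nm against medium-only controls. Viability was plotted versus concentration to estimate EC50 (mean ± SD, n = 3).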

MDA-MB-231 = assay: Cytotoxicity against human MDA-MB-231 cells assessed as cell viability by XTT assay; type: functional, cell-based; in short: as §1
MCF7 = assay: Cytotoxicity against human MCF7 cells assessed as cell viability by XTT assay; type: functional, cell-based; in short: as §1
[1] = molecular target: T1, Xaa-Pro dipeptidase (Homo sapiens) (UniProt P12955); assay: Activity of prolidase in human HeLa cells measured per gram of protein in presence of Cbz-pro; type: cell-based
T1 sequence (whole entry): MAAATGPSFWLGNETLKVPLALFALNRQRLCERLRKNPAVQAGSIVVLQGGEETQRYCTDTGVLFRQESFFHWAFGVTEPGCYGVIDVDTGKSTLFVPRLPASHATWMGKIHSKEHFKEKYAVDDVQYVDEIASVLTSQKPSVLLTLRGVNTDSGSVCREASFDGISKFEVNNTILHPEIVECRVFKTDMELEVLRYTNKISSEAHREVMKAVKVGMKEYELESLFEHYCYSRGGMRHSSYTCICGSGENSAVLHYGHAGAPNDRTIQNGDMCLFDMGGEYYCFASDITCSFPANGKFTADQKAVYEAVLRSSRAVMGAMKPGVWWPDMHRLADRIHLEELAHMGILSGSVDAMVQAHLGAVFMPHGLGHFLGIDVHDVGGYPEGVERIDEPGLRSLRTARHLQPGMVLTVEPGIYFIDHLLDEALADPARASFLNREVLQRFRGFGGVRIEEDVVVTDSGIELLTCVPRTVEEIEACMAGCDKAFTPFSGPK
In short: (§2)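 Cells were grown to 90% confluence, trypsinized, PBS-washed, and lysed in 1% Triton X-100/PBS. Lysate was spun 18,000 rpm, 30 min, 4 °C. Supernatant was activated 2 h at 37 °C with Tris–HCl/200 mM MnCl2/30 mM glutathione. 1 mM Pro-MTX was then added at 37 °C, sampled at 15, 30 and 60 min, and TFA-quenched. Proline was read colorimetrically; specific activity is per µg protein. Cbz-Pro inhibitor was equimolar.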

Sus scrofa [2] = species: Sus scrofa; assay: Activity of pig kidney prolidase measured per gram of protein
In short: (§3)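 Pro-MTX (1 mM) hydrolysed by porcine kidney prolidase at 40 °C. Enzyme was first activated 30 min at 40 °C in 50 mM Tris–HCl (pH 8.0) with 200 mM MnCl2 and 30 mM glutathione. Samples were taken at 15 min, 30 min and 1 h and quenched with equal volume 10% TFA. Released proline was assayed colorimetrically (Chinard's reagent, 90 °C 10 min, A495). Inhibitor runs added Cbz-Pro equimolar to substrate.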

Sus scrofa [3] = species: Sus scrofa; assay: Activity of pig kidney prolidase measured per gram of protein in presence of Cbz-pro; in short: as §3
[4] = molecular target: T1, Xaa-Pro dipeptidase (Homo sapiens); assay: Activity of prolidase in human Caco-2 cells measured per gram of protein; type: cell-based; in short: as §2
[5] = Chemical stability of the compound in phosphate buffer saline of pH 7.4; type: physicochemical
[6] = molecular target: T1, Xaa-Pro dipeptidase (Homo sapiens); assay: Activity of prolidase in human HeLa cells measured per gram of protein; type: cell-based; in short: as §2
[7] = molecular target: T1, Xaa-Pro dipeptidase (Homo sapiens); assay: Activity of prolidase in human Caco-2 cells measured per gram of protein in presence of Cbz-pro; type: cell-based; in short: as §2

Activity [1] | Activity (Sus scrofa [2]) | Activity (Sus scrofa [3]) | Activity [4] | Stability [5] | Activity [6] | Activity [7] | Compound | EC50 (Caco-2) | EC50 (MDA-MB-231) | EC50 (MCF7)
– | – | – | – | – | – | – | CN(Cc1cnc2nc(N)nc(N)c2n1)c1ccc(C(=O)N[C@@H](CCC(=O)O)C(=O)O)cc1 [METHOTREXATE] | 1.1 µM | 80 µM | 0.9 µM
0.19 pmol/min | 19 pmol/min | 8.15 pmol/min | 0.42 pmol/min | Stable | 0.35 pmol/min | 0.28 pmol/min | CN(Cc1cnc2nc(N)nc(N)c2n1)c1ccc(C(=O)N[C@H](CCC(=O)O)C(=O)N2CCC[C@@H]2C(=O)O)cc1 | 5.6 µM | 11 µM | 5.2 µM

From ChEMBL document CHEMBL1221286, “Development of methotrexate proline prodrug to overcome resistance by MDA-MB-231 cells” (Bioorg Med Chem Lett, 2010)
